Measurements as given in ChEMBL document CHEMBL1128200, “(R)-(+)-N-[3-[5-[(4-fluorophenyl)methyl]-2-thienyl]-1-methyl- 2-propynyl]-N-hydroxyurea (ABT-761), a second-generation 5-lipoxygenase inhibitor” (J Med Chem, 1995).

Tests used:
Monkey = conditions: Cercopithecidae; Liver
[1] = target: T1, Polyunsaturated fatty acid 5-lipoxygenase (Homo sapiens, UniProt P09917); assay: (§1) 5-lipoxygenase Inhibitory activity was measured by enzyme immunoassay using human whole blood stimulated with calcium ionophore (A23187) and LTB4 (leukotriene B4); assay type: tissue-based
T1 sequence (P09917 whole entry): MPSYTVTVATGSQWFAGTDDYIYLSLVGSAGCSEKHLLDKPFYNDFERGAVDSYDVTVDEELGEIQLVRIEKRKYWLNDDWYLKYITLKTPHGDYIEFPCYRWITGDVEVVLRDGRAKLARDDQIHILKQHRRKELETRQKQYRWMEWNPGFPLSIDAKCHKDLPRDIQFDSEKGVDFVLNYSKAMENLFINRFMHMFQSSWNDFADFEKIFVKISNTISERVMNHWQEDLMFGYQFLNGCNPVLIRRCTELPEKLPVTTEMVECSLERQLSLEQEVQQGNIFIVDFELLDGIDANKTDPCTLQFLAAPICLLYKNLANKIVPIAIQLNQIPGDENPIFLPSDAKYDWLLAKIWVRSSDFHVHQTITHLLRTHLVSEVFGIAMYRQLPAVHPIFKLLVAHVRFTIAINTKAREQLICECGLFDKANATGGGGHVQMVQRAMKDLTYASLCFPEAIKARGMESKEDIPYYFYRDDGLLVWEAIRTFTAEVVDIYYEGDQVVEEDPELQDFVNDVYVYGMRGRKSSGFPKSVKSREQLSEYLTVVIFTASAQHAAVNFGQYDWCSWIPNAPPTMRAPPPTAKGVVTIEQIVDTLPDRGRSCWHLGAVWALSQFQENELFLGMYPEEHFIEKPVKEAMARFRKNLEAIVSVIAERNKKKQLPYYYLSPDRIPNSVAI
Outline: (§2)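 Heparinized human blood (20 USP units/mL) preincubated with drug or vehicle 15 min at 37 °C, then stimulated with calcium ionophore A23187; LTB4 in extracts quantified by EIA. IC50 estimated by linear regression; means of at least duplicate, mostly triplicate determinations.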

Rattus norvegicus = assay: Compound was evaluated in vivo for the rat anaphylaxis leukotriene formation at an oral dose of 30 umol/kg; assay type: functional
Outline: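 Male Sprague-Dawley rats passively sensitized ip with rabbit anti-BSA antiserum; 3 h later challenged ip with 4 mg BSA in PBS. Drug given by oral gavage 1 h before challenge; killed 15 min post-challenge, peritoneal fluid collected, methanol-extracted, LTE4 measured by EIA. 8 rats/group; percent inhibition versus control group mean.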

[2] = Oral bioavailability was determined in cynomolgus monkey; assay type: ADME, organism-based, Macaca fascicularis; conditions: in vivo
[3] = Oral bioavailability was determined in dog; assay type: ADME, organism-based, Canis lupus familiaris; conditions: in vivo
[4] = Oral bioavailability was determined in guinea pig; assay type: ADME, organism-based, Cavia porcellus; conditions: in vivo
[5] = Oral bioavailability in rat; assay type: ADME, organism-based; conditions: in vivo
[6] = Oral bioavailability was determined in mouse; assay type: ADME, organism-based; conditions: in vivo
[7] = target: T2, Polyunsaturated fatty acid 5-lipoxygenase (Homo sapiens) (UniProt P09917); assay: as §1; assay type: tissue-based; conditions: concentration not given here
T2 sequence (whole entry): T1 sequence (P09917 whole entry)
Outline: as §2

Row | SMILES | IC50 [1] [nM] | GT rate (Monkey) | ED50 (Rattus norvegicus) [mg/kg] | also measured
1 | CC(/C=C/c1ccc(Oc2ccc(F)cc2)o1)N(O)C(N)=O (configuration not stated) | – | 0.07 | – | –
2 | NC(=O)N(O)CC#Cc1ccc(Cc2ccc(F)cc2)s1 | 70 | 0.05 | – | inhibition in vivo at 30 µmol/kg (Rattus norvegicus): 78%
3 | CC(c1cc2ccccc2s1)N(O)C(N)=O (configuration not stated) [ZILEUTON] | – | 0.12 | 4.4 | –
4 | CC(C#Cc1ccc(Cc2ccc(F)cc2)s1)N(O)C(N)=O (configuration not stated) | 200 | – | 5.6 | –
5 | CC(/C=C\c1ccc(Oc2ccc(F)cc2)o1)N(O)C(N)=O (configuration not stated) | – | 2.4 | – | –
6 | C[C@H](C#Cc1ccc(Cc2ccc(F)cc2)s1)N(O)C(N)=O [ATRELEUTON] | – | – | 2.8 | bioavailability [2]: 90%; bioavailability [3]: 95%; bioavailability [4]: 90%; bioavailability [5]: 60%; bioavailability [6]: 100%
7 | CC(c1ccc(Oc2ccc(F)cc2)o1)N(O)C(N)=O (configuration not stated) | – | 0.31 | – | inhibition in vivo at 30 µmol/kg (Rattus norvegicus): 0%; inhibition [7]: 58%
8 | C[C@@H](C#Cc1ccc(Cc2ccc(F)cc2)s1)N(O)C(N)=O | 200 | – | 2.1 | –

The next lines start with results.

Row | IC50 [1] [nM] | SMILES | GT rate (Monkey) | ED50 (Rattus norvegicus) [mg/kg] | also measured
9 | 50 | C[C@@H](C#Cc1ccc(Oc2ccc(F)cc2)o1)N(O)C(N)=O | 0.05 | 1.5 | –
10 | 80 | C[C@H](C#Cc1ccc(Oc2ccc(F)cc2)o1)N(O)C(N)=O | 0.01 | 1.4 | –
11 | 60 | NC(=O)N(O)CC#Cc1ccc(Oc2ccc(F)cc2)o1 | 0.03 | – | inhibition in vivo at 30 µmol/kg (Rattus norvegicus): 70%
12 | 80 | CC(C#Cc1ccc(Oc2ccc(F)cc2)o1)N(O)C(N)=O (configuration not stated) | 0.02 | 1.2 | –
